{"source": "ChEMBL document CHEMBL4732214", "about": "“Highly Selective Y Receptor Antagonist Binds in an Allosteric Binding Pocket” (J Med Chem, 2021)", "key": {"[1]": {"molecular_target": "T1, Neuropeptide Y receptor type 4 (Homo sapiens, UniProt P50391)", "T1 sequence (P50391 whole entry)": "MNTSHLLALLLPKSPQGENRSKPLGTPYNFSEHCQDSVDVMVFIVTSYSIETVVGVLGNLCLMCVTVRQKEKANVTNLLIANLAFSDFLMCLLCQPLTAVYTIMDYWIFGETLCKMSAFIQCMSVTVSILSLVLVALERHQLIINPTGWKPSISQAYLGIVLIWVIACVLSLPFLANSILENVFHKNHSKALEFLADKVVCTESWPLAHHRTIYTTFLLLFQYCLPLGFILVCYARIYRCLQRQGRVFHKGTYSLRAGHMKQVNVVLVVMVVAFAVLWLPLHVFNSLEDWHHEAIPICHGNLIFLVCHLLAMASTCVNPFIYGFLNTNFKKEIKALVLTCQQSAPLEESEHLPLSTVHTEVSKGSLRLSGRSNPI", "assay": "Allosteric antagonist activity at […]-tagged human NPY4R expressed in COS7 cells co-expressing Gqi5-alpha assessed as inhibition of PP-induced Ca2+ flux by Fluo-2 AM dye based fluorescent assay", "assay_type": "functional, cell-based", "conditions": "filed as allosteric antagonist"}, "[2]": {"molecular_target": "T1, Neuropeptide Y receptor type 4", "assay": "Allosteric antagonist activity at […]-tagged human NPY4R expressed in COS7 cells co-expressing Gqi5-alpha assessed as inhibition of PP-induced Ca2+ flux by Fluo-2 AM dye based fluorescent assay relative to control", "assay_type": "functional, cell-based", "conditions": "read-out: IC50"}, "[3]": {"molecular_target": "T1, Neuropeptide Y receptor type 4", "assay": "Allosteric antagonist activity at […]-tagged human NPY4R expressed in COS7 cells co-expressing Gqi5-alpha assessed as inhibition of PP-induced inositol phosphate accumulation by IP-one assay", "assay_type": "functional, cell-based", "conditions": "filed as allosteric antagonist", "summary_of_the_method": "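IP-One Gq HTRF assay in COS7 cells stably expressing Y4R-eYFP and Δ6Gαqi4myr, 8000 cells/well seeded overnight. Compound or DMSO added, then PP stimulation in HBSS + 20 mM LiCl for 1 h at 37 °C. Cells lysed with kit antibody reagents. Emission read at 665 and 620 nm.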"}, "[4]": {"molecular_target": "T2, Neuropeptide Y receptor type 5 (Mus musculus) (UniProt O70342)", "T2 sequence (whole entry)": "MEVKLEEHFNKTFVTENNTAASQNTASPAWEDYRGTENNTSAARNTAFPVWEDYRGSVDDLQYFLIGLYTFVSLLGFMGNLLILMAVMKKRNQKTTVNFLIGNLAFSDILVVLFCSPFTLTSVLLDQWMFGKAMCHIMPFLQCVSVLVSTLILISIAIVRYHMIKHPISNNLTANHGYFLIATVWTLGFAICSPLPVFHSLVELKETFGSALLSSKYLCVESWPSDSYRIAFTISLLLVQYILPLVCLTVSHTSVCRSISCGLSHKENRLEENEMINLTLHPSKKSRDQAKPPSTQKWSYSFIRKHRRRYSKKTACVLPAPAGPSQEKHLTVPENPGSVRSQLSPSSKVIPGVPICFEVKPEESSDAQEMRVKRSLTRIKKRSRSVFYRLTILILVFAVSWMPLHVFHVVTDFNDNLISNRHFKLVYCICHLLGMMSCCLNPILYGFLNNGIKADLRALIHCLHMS", "assay": "Allosteric antagonist activity at NPY5R in mouse descending colon mucosa assessed as reduction in rPP-induced ion transport at 30 uM by electrophysiology", "summary_of_the_method": "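Mouse descending colon mucosae (0.14 cm² exposed) in Ussing chambers, Krebs−Henseleit both sides, oxygenated, 37 °C, voltage-clamped at 0 mV. After stable basal Isc (20 min), DMSO (0.3%) or antagonist 300 nM–30 μM added basolaterally, then VIP 10 nM (10−15 min), then rPP 30 nM to lower Isc, then PYY 10 nM 15 min later. Isc changes pooled, mean ± SEM, N = 5.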"}, "[5]": {"test_system": "COS7", "assay": "Allosteric antagonist activity at human NPY4R Y1.39 position mutant expressed in COS7 cells co-expressing Gqi5-alpha assessed as inhibition of PP-induced Ca2+ flux by Fluo-2 AM dye based fluorescent assay", "assay_type": "cell-based", "conditions": "dose 15.0 µM", "summary_of_the_method": "(§1)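 COS7 cells transiently cotransfected overnight with 3 μg receptor-eYFP variant plasmid and 1 μg Δ6Gαqi4myr, reseeded next day. Fluo2-AM (2.4 μM) Ca²⁺ assay in HBSS/HEPES/probenecid pH 7.4. Compound concentration series added after 20 s baseline, PP at EC80 added 110 s later. Responses as x-fold over basal, normalized to 1 μM PP. N ≥ 3.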"}, "[6]": {"test_system": "COS7", "assay": "Allosteric antagonist activity at human NPY4R Q2.58 position mutant expressed in COS7 cells co-expressing Gqi5-alpha assessed as inhibition of PP-induced Ca2+ flux by Fluo-2 AM dye based fluorescent assay", "assay_type": "cell-based", "summary_of_the_method": "as §1"}, "[7]": {"test_system": "COS7", "assay": "Allosteric antagonist activity at human NPY4R T2.61 position mutant expressed in COS7 cells co-expressing Gqi5-alpha assessed as inhibition of PP-induced Ca2+ flux by Fluo-2 AM dye based fluorescent assay", "assay_type": "cell-based", "summary_of_the_method": "as §1"}, "[8]": {"test_system": "COS7", "assay": "Allosteric antagonist activity at human NPY4R Y2.64 position mutant expressed in COS7 cells co-expressing Gqi5-alpha assessed as inhibition of PP-induced Ca2+ flux by Fluo-2 AM dye based fluorescent assay", "assay_type": "cell-based", "summary_of_the_method": "as §1"}, "[9]": {"test_system": "COS7", "assay": "Allosteric antagonist activity at human NPY4R W2.70 position mutant expressed in COS7 cells co-expressing Gqi5-alpha assessed as inhibition of PP-induced Ca2+ flux by Fluo-2 AM dye based fluorescent assay", "assay_type": "cell-based", "summary_of_the_method": "as §1"}, "[10]": {"test_system": "COS7", "assay": "Allosteric antagonist activity at human NPY4R S3.28 position mutant expressed in COS7 cells co-expressing Gqi5-alpha assessed as inhibition of PP-induced Ca2+ flux by Fluo-2 AM dye based fluorescent assay", "assay_type": "cell-based", "summary_of_the_method": "as §1"}, "[11]": {"test_system": "COS7", "assay": "Allosteric antagonist activity at human NPY4R A3.29 position mutant expressed in COS7 cells co-expressing Gqi5-alpha assessed as inhibition of PP-induced Ca2+ flux by Fluo-2 AM dye based fluorescent assay", "assay_type": "cell-based", "summary_of_the_method": "as §1"}, "[12]": {"test_system": "COS7", "assay": "Allosteric antagonist activity at human NPY4R Q3.32 position mutant expressed in COS7 cells co-expressing Gqi5-alpha assessed as inhibition of PP-induced Ca2+ flux by Fluo-2 AM dye based fluorescent assay", "assay_type": "cell-based", "summary_of_the_method": "as §1"}, "[13]": {"test_system": "COS7", "assay": "Allosteric antagonist activity at human NPY4R F4.60 position mutant expressed in COS7 cells co-expressing Gqi5-alpha assessed as inhibition of PP-induced Ca2+ flux by Fluo-2 AM dye based fluorescent assay", "assay_type": "cell-based", "summary_of_the_method": "as §1"}, "[14]": {"test_system": "COS7", "assay": "Allosteric antagonist activity at human NPY4R F7.35 position mutant expressed in COS7 cells co-expressing Gqi5-alpha assessed as inhibition of PP-induced Ca2+ flux by Fluo-2 AM dye based fluorescent assay", "assay_type": "cell-based", "summary_of_the_method": "as §1"}, "[15]": {"test_system": "COS7", "assay": "Allosteric antagonist activity at human NPY4R L7.36 position mutant expressed in COS7 cells co-expressing Gqi5-alpha assessed as inhibition of PP-induced Ca2+ flux by Fluo-2 AM dye based fluorescent assay", "assay_type": "cell-based", "summary_of_the_method": "as §1"}, "[16]": {"molecular_target": "Neuropeptide Y receptor type 4 (Mus musculus)", "assay": "Allosteric antagonist activity at NPY4R in mouse descending colon mucosa assessed as reduction in rPP-induced ion transport by electrophysiology"}, "[17]": {"molecular_target": "T3, Neuropeptide Y receptor type 1 (Mus musculus) (UniProt Q04573)", "T3 sequence (whole entry)": "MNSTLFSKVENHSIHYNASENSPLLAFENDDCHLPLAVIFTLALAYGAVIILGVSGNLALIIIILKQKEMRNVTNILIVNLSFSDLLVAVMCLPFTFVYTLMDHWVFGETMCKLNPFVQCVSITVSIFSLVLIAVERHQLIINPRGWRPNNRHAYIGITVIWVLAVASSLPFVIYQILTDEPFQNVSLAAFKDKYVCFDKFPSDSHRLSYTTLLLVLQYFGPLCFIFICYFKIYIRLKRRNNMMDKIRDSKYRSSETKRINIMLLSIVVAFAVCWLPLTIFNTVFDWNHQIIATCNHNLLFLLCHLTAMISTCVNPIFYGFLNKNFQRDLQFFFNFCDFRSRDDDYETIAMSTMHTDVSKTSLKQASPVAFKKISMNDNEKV", "assay": "Allosteric antagonist activity at NPY1R in mouse descending colon mucosa assessed as reduction in PYY-induced ion transport at 30 uM by electrophysiology"}, "[18]": {"molecular_target": "T4, Neuropeptide Y receptor type 2 (Mus musculus) (UniProt P97295)", "T4 sequence (whole entry)": "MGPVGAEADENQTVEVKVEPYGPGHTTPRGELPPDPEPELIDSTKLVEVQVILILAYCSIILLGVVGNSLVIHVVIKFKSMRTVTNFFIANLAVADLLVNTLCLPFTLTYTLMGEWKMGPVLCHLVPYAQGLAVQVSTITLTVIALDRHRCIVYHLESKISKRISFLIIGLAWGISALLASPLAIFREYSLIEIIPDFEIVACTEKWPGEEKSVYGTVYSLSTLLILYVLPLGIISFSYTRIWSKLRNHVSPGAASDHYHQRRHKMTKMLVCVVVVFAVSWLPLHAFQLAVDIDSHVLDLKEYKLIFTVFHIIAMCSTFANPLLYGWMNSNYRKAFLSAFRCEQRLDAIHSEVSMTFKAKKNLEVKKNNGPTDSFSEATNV", "assay": "Allosteric antagonist activity at NPY2R in mouse descending colon mucosa assessed as reduction in PYY-induced ion transport at 30 uM by electrophysiology"}, "[19]": {"molecular_target": "T3, Neuropeptide Y receptor type 1 (Mus musculus)", "assay": "Allosteric antagonist activity at NPY1R in mouse descending colon mucosa assessed as reduction in PYY-induced ion transport at 0.3 to 30 uM by electrophysiology", "conditions": "dose 0.3-30 µM"}, "[20]": {"molecular_target": "T4, Neuropeptide Y receptor type 2 (Mus musculus)", "assay": "Allosteric antagonist activity at NPY2R in mouse descending colon mucosa assessed as reduction in PYY-induced ion transport at 0.3 to 30 uM by electrophysiology", "conditions": "dose 0.3-30 µM"}}, "note": "The source made the active and inactive calls. The calls are words filed in the database; no cut-off is given here.", "data": [{"molecule": "CS(=O)(=O)N1CCCC[C@H]1C(=O)Nc1nc2cc3c(cc2s1)OCCO3", "values": [{"measurement": "Kb", "setting": "[1]", "result": 0.38, "unit": "µM"}, {"measurement": "inhibition", "setting": "[1]", "result": "Dose-dependent effect"}, {"measurement": "pKb", "setting": "[1]", "result": 6.4}, {"measurement": "IC50", "setting": "[2]", "result": 2.7, "unit": "µM"}, {"measurement": "inhibition", "setting": "[3]", "result": "Active"}, {"measurement": "inhibition", "setting": "[4]", "result": "inactive"}, {"measurement": "inhibition", "setting": "[5]", "result": "inactive"}, {"measurement": "inhibition", "setting": "[6]", "result": "inactive"}, {"measurement": "inhibition", "setting": "[7]", "result": "inactive"}, {"measurement": "inhibition", "setting": "[8]", "result": "inactive"}, {"measurement": "inhibition", "setting": "[9]", "result": "inactive"}, {"measurement": "inhibition", "setting": "[10]", "result": "inactive"}, {"measurement": "inhibition", "setting": "[11]", "result": "inactive"}, {"measurement": "inhibition", "setting": "[12]", "result": "inactive"}, {"measurement": "inhibition", "setting": "[13]", "result": "inactive"}, {"measurement": "inhibition", "setting": "[14]", "result": "inactive"}, {"measurement": "inhibition", "setting": "[15]", "result": "inactive"}, {"measurement": "IC50", "setting": "[16]", "result": 3.8, "unit": "µM"}, {"measurement": "inhibition", "setting": "[16]; filed as allosteric antagonist", "result": "Dose-dependent effect"}, {"measurement": "inhibition", "setting": "[17]", "result": "inactive"}, {"measurement": "inhibition", "setting": "[18]", "result": "inactive"}, {"measurement": "inhibition", "setting": "[19]", "result": "inactive"}, {"measurement": "inhibition", "setting": "[20]", "result": "inactive"}]}]}
